Reference: ChEMBL document CHEMBL1833959, “Itraconazole side chain analogues: structure-activity relationship studies for inhibition of endothelial cell proliferation, vascular endothelial growth factor receptor 2 (VEGFR2) glycosylation, and hedgehog signaling” (2011)
Calls of active or inactive are those of the source. The rule behind the calls is not given here.

Key:
HUVEC = experiment: Ratio of itraconazole IC50 to compound IC50 for antiangiogenic activity in human HUVEC cells assessed as inhibition of cell proliferation; format: functional
[1] = target: Vascular endothelial growth factor receptor 2 (Homo sapiens) (UniProt P35968); experiment: Inhibition of VEGFR2 glycosylation in human HUVEC cells at 2 uM after 24 hrs by Western blot analysis; format: cell-based
Procedure, shortened: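 Pooled HUVEC (passage ≤8, EGM-2) seeded 5 × 10^4 per well, recovered overnight, then given fresh media with analogue added from 200X DMSO stocks; 24 h exposure. Cells lysed in 2X SDS sample buffer (ice 10 min, boiled 10 min), 6% SDS-PAGE, PVDF blot probed with anti-VEGFR2 and HRP anti-rabbit IgG, ECL detection.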

[2] = Ratio of itraconazole IC50 to compound IC50 for antiproliferative activity against mouse Ptch+/- p53-/- medulloblastoma cells isolated from allografts in nude Harlan mouse after 96 hrs; format: functional, Medulloblastoma cell
Procedure, shortened: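 Ptch−/+;p53−/− MB cells from nude-mouse allografts (ficoll-purified, three neurosphere passages, CD15 confirmed by flow cytometry) disaggregated and seeded in NBMedia with multiple analogue concentrations for 96 h. Cell number read by MTS-type CellTiter 96 AQueous absorbance; IC50 fitted from dose–response curves of mean corrected absorbance normalized to control, expressed relative to itraconazole.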

[3] = Inhibition of hedgehog signaling pathway in mouse Ptch+/- p53-/- medulloblastoma cells assessed as inhibition of receptor-mediated Gli1 transcriptional activity at antiproliferative IC90 concentration after 24 hrs by RT-PCR analysis relative to control

Vascular endothelial growth factor receptor 2 (Homo sapiens), sequence (P35968 whole entry): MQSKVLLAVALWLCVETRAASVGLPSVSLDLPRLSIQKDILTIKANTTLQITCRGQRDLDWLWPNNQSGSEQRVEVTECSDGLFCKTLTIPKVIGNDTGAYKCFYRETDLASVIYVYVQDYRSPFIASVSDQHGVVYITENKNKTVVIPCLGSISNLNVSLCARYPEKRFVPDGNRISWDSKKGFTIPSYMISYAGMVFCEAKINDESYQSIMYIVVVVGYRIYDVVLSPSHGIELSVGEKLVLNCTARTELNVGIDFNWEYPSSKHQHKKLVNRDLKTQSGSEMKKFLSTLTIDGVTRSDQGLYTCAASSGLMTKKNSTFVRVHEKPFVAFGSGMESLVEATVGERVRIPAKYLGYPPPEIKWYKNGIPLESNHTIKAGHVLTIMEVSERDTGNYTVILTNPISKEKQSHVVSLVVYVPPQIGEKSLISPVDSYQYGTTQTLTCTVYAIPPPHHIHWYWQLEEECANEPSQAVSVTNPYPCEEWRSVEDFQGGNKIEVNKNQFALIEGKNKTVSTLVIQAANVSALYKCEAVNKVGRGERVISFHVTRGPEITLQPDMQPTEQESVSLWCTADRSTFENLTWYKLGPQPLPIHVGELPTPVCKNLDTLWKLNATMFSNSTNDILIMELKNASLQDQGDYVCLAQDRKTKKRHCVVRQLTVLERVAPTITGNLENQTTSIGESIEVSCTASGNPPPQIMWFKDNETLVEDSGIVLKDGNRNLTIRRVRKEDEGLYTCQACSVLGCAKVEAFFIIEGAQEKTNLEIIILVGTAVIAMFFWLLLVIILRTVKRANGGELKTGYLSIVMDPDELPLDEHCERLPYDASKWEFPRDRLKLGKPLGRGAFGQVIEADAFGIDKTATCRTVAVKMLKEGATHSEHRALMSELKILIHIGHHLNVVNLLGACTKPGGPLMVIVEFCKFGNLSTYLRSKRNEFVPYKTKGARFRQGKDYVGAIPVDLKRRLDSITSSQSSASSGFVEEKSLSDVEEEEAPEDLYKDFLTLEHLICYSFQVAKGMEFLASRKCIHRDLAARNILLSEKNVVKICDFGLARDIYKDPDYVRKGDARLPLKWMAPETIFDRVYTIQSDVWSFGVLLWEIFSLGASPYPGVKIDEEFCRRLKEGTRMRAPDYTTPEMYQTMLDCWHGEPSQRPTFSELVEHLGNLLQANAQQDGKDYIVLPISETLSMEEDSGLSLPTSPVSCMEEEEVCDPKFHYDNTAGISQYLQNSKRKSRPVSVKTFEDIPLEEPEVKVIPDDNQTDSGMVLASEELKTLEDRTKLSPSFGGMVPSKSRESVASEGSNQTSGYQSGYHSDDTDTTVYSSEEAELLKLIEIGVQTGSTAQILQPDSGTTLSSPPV

SMILES	Ratio IC50 (HUVEC)	inhibition [1]	Ratio IC50 [2]	fold change (FC) [3]
CCn1ncn(-c2ccc(N3CCN(c4ccc(OC[C@@H]5CO[C@@](Cn6cncn6)(c6ccc(Cl)cc6Cl)O5)cc4)CC3)cc2)c1=O	2.94	inactive	1.62	> 0.45
O=c1n(-c2ccc(N3CCN(c4ccc(OC[C@@H]5CO[C@@](Cn6cncn6)(c6ccc(Cl)cc6Cl)O5)cc4)CC3)cc2)cnn1C1CCCCC1	0.44	Active	0.37	> 0.45
N#CCCCCCn1ncn(-c2ccc(N3CCN(c4ccc(OC[C@@H]5CO[C@@](Cn6cncn6)(c6ccc(Cl)cc6Cl)O5)cc4)CC3)cc2)c1=O	0.18	Active	0.84	0.16
CC(C)n1ncn(-c2ccc(N3CCN(c4ccc(OC[C@@H]5CO[C@@](Cn6cncn6)(c6ccc(Cl)cc6Cl)O5)cc4)CC3)cc2)c1=O	2.18	inactive	1.06	> 0.45
CC[C@@H](C)n1ncn(-c2ccc(N3CCN(c4ccc(OC[C@H]5CO[C@@](Cn6cncn6)(c6ccc(Cl)cc6Cl)O5)cc4)CC3)cc2)c1=O	3.9	inactive	1.7	–
O=c1[nH]ncn1-c1ccc(N2CCN(c3ccc(OC[C@@H]4CO[C@@](Cn5cncn5)(c5ccc(Cl)cc5Cl)O4)cc3)CC2)cc1	2.78	inactive	0.89	< 0.15
CC[C@@H](C)n1ncn(-c2ccc(N3CCN(c4ccc(OC[C@@H]5CO[C@](Cn6cncn6)(c6ccc(Cl)cc6Cl)O5)cc4)CC3)cc2)c1=O	3.7	inactive	2.3	–
CCC#CCCn1ncn(-c2ccc(N3CCN(c4ccc(OC[C@@H]5CO[C@@](Cn6cncn6)(c6ccc(Cl)cc6Cl)O5)cc4)CC3)cc2)c1=O	1.09	inactive	1.07	< 0.15
CC/C=C/CCn1ncn(-c2ccc(N3CCN(c4ccc(OC[C@@H]5CO[C@@](Cn6cncn6)(c6ccc(Cl)cc6Cl)O5)cc4)CC3)cc2)c1=O	1.57	inactive	0.63	< 0.15
O=c1n(-c2ccc(N3CCN(c4ccc(OC[C@@H]5CO[C@@](Cn6cncn6)(c6ccc(Cl)cc6Cl)O5)cc4)CC3)cc2)cnn1CC1CCCC1	0.5	Active	0.5	0.16
CC[C@H](C)n1ncn(-c2ccc(N3CCN(c4ccc(OC[C@H]5CO[C@@](Cn6cncn6)(c6ccc(Cl)cc6Cl)O5)cc4)CC3)cc2)c1=O	3.1	Active	2.1	–
C#CCCCn1ncn(-c2ccc(N3CCN(c4ccc(OC[C@H]5CO[C@](Cn6cncn6)(c6ccc(Cl)cc6Cl)O5)cc4)CC3)cc2)c1=O	0.14	inactive	0.71	< 0.15
CCC(CC)n1ncn(-c2ccc(N3CCN(c4ccc(OC[C@@H]5CO[C@@](Cn6cncn6)(c6ccc(Cl)cc6Cl)O5)cc4)CC3)cc2)c1=O	1.1	Active	0.54	< 0.15
CC/C=C\CCn1ncn(-c2ccc(N3CCN(c4ccc(OC[C@@H]5CO[C@@](Cn6cncn6)(c6ccc(Cl)cc6Cl)O5)cc4)CC3)cc2)c1=O	0.73	inactive	0.94	< 0.15
CCCn1ncn(-c2ccc(N3CCN(c4ccc(OC[C@@H]5CO[C@@](Cn6cncn6)(c6ccc(Cl)cc6Cl)O5)cc4)CC3)cc2)c1=O	1.06	Active	1.01	< 0.15
CCC1(Cn2ncn(-c3ccc(N4CCN(c5ccc(OC[C@@H]6CO[C@@](Cn7cncn7)(c7ccc(Cl)cc7Cl)O6)cc5)CC4)cc3)c2=O)COC1	0.77	Active	0.74	0.16
CC1(CCn2ncn(-c3ccc(N4CCN(c5ccc(OC[C@@H]6CO[C@@](Cn7cncn7)(c7ccc(Cl)cc7Cl)O6)cc5)CC4)cc3)c2=O)N=N1	>13.8	Active	1.32	0.16
CCCC(C)n1ncn(-c2ccc(N3CCN(c4ccc(OC[C@@H]5CO[C@@](Cn6cncn6)(c6ccc(Cl)cc6Cl)O5)cc4)CC3)cc2)c1=O (mixture of isomers)	0.75	Active	0.38	< 0.15
CC[C@H](C)n1ncn(-c2ccc(N3CCN(c4ccc(OC[C@@H]5CO[C@](Cn6cncn6)(c6ccc(Cl)cc6Cl)O5)cc4)CC3)cc2)c1=O	3.2	Active	1.5	–
CC[C@H](C)n1ncn(-c2ccc(N3CCN(c4ccc(OC[C@H]5CO[C@](Cn6cncn6)(c6ccc(Cl)cc6Cl)O5)cc4)CC3)cc2)c1=O	1.6	Active	1.3	–
CCCCn1ncn(-c2ccc(N3CCN(c4ccc(OC[C@@H]5CO[C@@](Cn6cncn6)(c6ccc(Cl)cc6Cl)O5)cc4)CC3)cc2)c1=O	2.1	inactive	0.7	> 0.45
CC[C@H](C)n1ncn(-c2ccc(N3CCN(c4ccc(OC[C@@H]5CO[C@@](Cn6cncn6)(c6ccc(Cl)cc6Cl)O5)cc4)CC3)cc2)c1=O	0.8	Active	1.3	–
CCCCCn1ncn(-c2ccc(N3CCN(c4ccc(OC[C@@H]5CO[C@@](Cn6cncn6)(c6ccc(Cl)cc6Cl)O5)cc4)CC3)cc2)c1=O	1.09	inactive	0.66	< 0.15
O=C(c1ccccc1)c1ccc(OCCCCCCn2ncn(-c3ccc(N4CCN(c5ccc(OC[C@@H]6CO[C@@](Cn7cncn7)(c7ccc(Cl)cc7Cl)O6)cc5)CC4)cc3)c2=O)cc1	>69.9	inactive	0.8	> 0.45
Cn1ncn(-c2ccc(N3CCN(c4ccc(OC[C@@H]5CO[C@@](Cn6cncn6)(c6ccc(Cl)cc6Cl)O5)cc4)CC3)cc2)c1=O	4	inactive	2.71	> 0.45
CC[C@@H](C)n1ncn(-c2ccc(N3CCN(c4ccc(OC[C@@H]5CO[C@@](Cn6cncn6)(c6ccc(Cl)cc6Cl)O5)cc4)CC3)cc2)c1=O	1.1	Active	1.4	–
CC[C@@H](C)n1ncn(-c2ccc(N3CCN(c4ccc(OC[C@H]5CO[C@](Cn6cncn6)(c6ccc(Cl)cc6Cl)O5)cc4)CC3)cc2)c1=O	2.5	Active	1.7	–
CC(C)CCn1ncn(-c2ccc(N3CCN(c4ccc(OC[C@@H]5CO[C@@](Cn6cncn6)(c6ccc(Cl)cc6Cl)O5)cc4)CC3)cc2)c1=O	1.42	Active	0.41	< 0.15
CC(C)Cn1ncn(-c2ccc(N3CCN(c4ccc(OC[C@@H]5CO[C@@](Cn6cncn6)(c6ccc(Cl)cc6Cl)O5)cc4)CC3)cc2)c1=O	1.32	Active	0.86	> 0.45
[N-]=[N+]=NCCCCCCn1ncn(-c2ccc(N3CCN(c4ccc(OC[C@@H]5CO[C@@](Cn6cncn6)(c6ccc(Cl)cc6Cl)O5)cc4)CC3)cc2)c1=O	0.3	Active	0.7	0.16
